# From publication PMC8817670 (Journal of medicinal chemistry, 2021)
# Where two headings read alike, the source gives them in different places.
# Legend:
# [1] = molecular target: TSPO in human U87MG cells (Homo sapiens, UniProt P30536); assay: [3H]PK11195 displacement binding, human U87MG cell membranes; details: for lipE human U87MG: lipE = pKi – logD
# [2] = test system: human cerebellum TSPO, LAB genotype; assay: [3H]PK11195 binding assay, human cerebellum homogenates, LAB genotype; details: human cerebellum genotype sensitivity in vitro
# [3] = molecular target: T1, human cerebellum TSPO, LAB genotype (Homo sapiens, UniProt P30536); assay: as above
# [4] = molecular target: T2, TSPO in rat kidney (Rattus norvegicus, UniProt P16257); assay: [3H]PK11195 displacement binding, rat kidney membranes; details: for lipE rat kidney: lipE = pKi – logD
# [5] = Measurement of logD; type: physicochemical; details: for logD7.4: n-octanol / sodium phosphate buffer pH 7.4, RT, n = 6; for logD: n-octanol/sodium phosphate buffer, pH 7.4
# Summary of the method: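 Shake-flask partition of each radiolabelled test compound between 1-octanol and sodium phosphate buffer (pH 7.4) at room temperature; logD taken from the distribution coefficient of radioactivity between the two phases.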
# [6] = molecular target: T3, human cerebellum TSPO, HAB genotype (Homo sapiens, UniProt P30536); assay: [3H]PK11195 binding assay, human cerebellum homogenates, HAB genotype; details: for lipE HAB: lipE = pKi – logD
# [7] = molecular target: T3, human cerebellum TSPO, HAB genotype; details: cited from earlier work
# [8] = cited from earlier work
# [9] = test system: human cerebellum TSPO, LAB genotype; details: cited from earlier work
# [10] = molecular target: T1, human cerebellum TSPO, LAB genotype; details: read-out: LAB Ki; cited from earlier work
# [11] = molecular target: T2, TSPO in rat kidney; details: cited from earlier work
# [12] = molecular target: TSPO in the mouse brain (Mus musculus, UniProt P50637); assay: PET imaging of radioligands in mouse brain, baseline and PK11195 preblock; type: in vivo
# [13] = read-out: human U87MG Ki, [3H]PK11195 1 nM, 90 min at 0 °C, n = 3
# [14] = read-out: LAB Ki, human cerebellum, three LAB subjects, 1 h at 37 °C
# [15] = read-out: rat kidney Ki, [3H]PK11195 1 nM, 90 min at 0 °C, n = 3
# [16] = read-out: HAB Ki, human cerebellum, three HAB subjects, 1 h at 37 °C
# [17] = lipE = pKi – logD, data from ref 27
# T3 sequence (P30536 whole entry): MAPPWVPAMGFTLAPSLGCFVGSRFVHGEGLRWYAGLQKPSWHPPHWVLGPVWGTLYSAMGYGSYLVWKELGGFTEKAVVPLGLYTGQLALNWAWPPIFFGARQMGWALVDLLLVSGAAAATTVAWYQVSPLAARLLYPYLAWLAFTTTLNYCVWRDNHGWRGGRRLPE
# Sequence of TSPO in human U87MG cells (P30536 whole entry): as above
# T1 sequence (P30536 2-169): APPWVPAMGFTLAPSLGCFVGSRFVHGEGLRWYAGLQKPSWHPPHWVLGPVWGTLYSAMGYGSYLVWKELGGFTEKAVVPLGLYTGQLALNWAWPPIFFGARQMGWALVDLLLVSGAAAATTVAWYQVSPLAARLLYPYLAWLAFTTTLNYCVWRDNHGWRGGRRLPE
Structure (SMILES),lipE human U87MG [1],"Ki [1, 13] [nM]",LAB to HAB Ki ratio [2],"Ki [3, 14] [nM]",lipE rat kidney [4],"Ki [4, 15] [nM]",logD7.4 [5],lipE HAB [6],"Ki [6, 16] [nM]",Ki [1] [nM],Ki [3] [nM],Ki [4] [nM],logD [5],Ki [6] [nM],further results
"CC[C@@H](C)N(C)C(=O)c1nc(-c2ccccc2F)c2ccccc2n1 [3a, (R)-(N-sec-Butyl)-4-(2-fluorophenyl)-N-methylquinazoline-2-carboxamide]",5.21,5.64 ± 0.66,2.78,25 ± 11.6,5.34,4.19 ± 0.35,3.04 ± 0.03,5.01,9 ± 9.5,–,–,–,–,–,–
"CC[C@@H](C)N(C)C(=O)c1nc(-c2ccc(F)cc2)c2ccccc2n1 [3c, (R)-(N-sec-Butyl)-4-(4-fluorophenyl)-N-methylquinazoline-2-carboxamide]",5.14,7.03 ± 0.66,2.91,44.5 ± 34.4,5.12,7.41 ± 0.82,3.01 ± 0.02,4.81,15.3 ± 10.3,–,–,–,–,–,–
"CC[C@@H](C)N(C)C(=O)c1nc(-c2cccc(F)c2)c2ccccc2n1 [3b, (R)-(N-sec-Butyl)-4-(3-fluorophenyl)-N-methylquinazoline-2-carboxamide]",5.20,5.09 ± 0.65,2.74,24.9 ± 12.7,5.20,5.17 ± 0.63,3.09 ± 0.01,4.95,9.1 ± 8.1,–,–,–,–,–,–
"CC[C@@H](C)N(C)C(=O)c1nc(-c2ccccc2Cl)c2ccccc2n1 [ER176, (R)-N-(sec-butyl)-4-(2-chlorophenyl)-N-methylquina-zoline-2-carboxamide]",–,–,–,–,–,–,–,–,–,–,–,–,–,–,"lipE HAB [7, 17]: 5.28; Ki ([7]; read-out: HAB Ki): 1.48 nM; logD7.4 [8]: 3.55 ± 0.02; LAB to HAB Ki ratio [9]: 1.28; Ki [10]: 1.89 nM; lipE rat kidney [11, 17]: 4.96; Ki ([11]; read-out: rat kidney Ki): 3.1 ± 0.3 nM"
"CC[C@@H](C)N(C)C(=O)c1nc(-c2ccccc2C(F)(F)F)c2ccccc2n1 [3d, (R)-N-(sec-Butyl)-N-methyl-4-(2-(trifluoromethyl)phenyl)-quinazoline-2-carboxamide]",5.25,–,5.46,–,5.18,–,–,–,–,3.18 ± 0.17,37.1 ± 30.2,3.74 ± 0.1,3.25 ± 0.03,6.8 ± 8.1,–
CC[C@@H](C)N([11CH3])C(=O)c1nc(-c2ccccc2Cl)c2ccccc2n1 [[^11C]ER176],–,–,–,–,–,–,–,–,–,–,–,–,–,–,"blocking effect of PK11195 on brain uptake ([12]; PK11195 5 mg/kg i.v. preblock, baseline vs preblock, 80–100 min): 72%; peak radioactivity uptake in the brain ([12]; mouse whole brain, baseline, i.v. injection): around 1.0 SUV; estimated brain TSPO occupancy at baseline ([12]; occupancy by carrier, estimated from brain concentration and molar activity): 2.6%"

# Further lines, with some results ahead:
lipE human U87MG [1],"Ki [1, 13] [nM]",LAB to HAB Ki ratio [2],"Ki [3, 14] [nM]",lipE rat kidney [4],"Ki [4, 15] [nM]",logD7.4 [5],lipE HAB [6],"Ki [6, 16] [nM]",Ki [1] [nM],Ki [3] [nM],Ki [4] [nM],logD [5],Ki [6] [nM],Structure (SMILES),further results
4.69,–,0.8,–,4.43,–,–,4.37,–,2.42 ± 0.66,4 ± 5,4.39 ± 0.14,3.93 ± 0.01,5 ± 3.9,"CC[C@@H](C)N(C)C(=O)c1nc(-c2ccc(C(F)(F)F)cc2)c2ccccc2n1 [3f, (R)-N-(sec-Butyl)-N-methyl-4-(4-(trifluoromethyl)phenyl)-quinazoline-2-carboxamide]",–
–,–,–,–,–,–,3.97 ± 0.02,–,–,–,–,–,–,–,"CCC(C)N(C)C(=O)c1cc2ccccc2c(-c2ccccc2Cl)n1 (stereo not shown) [PK11195, reference compound]",–
5.21,–,1.98,–,5.14,–,–,4.02,–,1.19 ± 0.17,36.9 ± 38.5,1.44 ± 0.21,3.71 ± 0.03,18.6 ± 15.7,"CC[C@@H](C)N(C)C(=O)c1nc(-c2cccc(C(F)(F)F)c2)c2ccccc2n1 [3e, (R)-N-(sec-Butyl)-N-methyl-4-(3-(trifluoromethyl)phenyl)-quinazoline-2-carboxamide]",–
